This note sets out measurements from ChEMBL document CHEMBL3045119, “Synthesis and fungicidal activity of novel aminophenazine-1-carboxylate derivatives” (J Agric Food Chem, 2010).

Values after ≈ are worked out from the molar mass of the structure shown. A value given as a limit tells only on which side of the number the result lay.

Experiment [1] relates to Alternaria solani. Nature of the experiment: Fungicidal activity against Alternaria solani assessed as inhibition of mycelium growth by mycelium growth rate method. Type of experiment: functional, organism-based. The method in brief:
(§1)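 Mycelium growth rate method: colony diameters measured once mycelia had grown completely, and the relative inhibition rate (%) calculated from the diameters by formula. Phenazine-1-carboxylic acid ran as control. Values are the average of three replicate results.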

In experiment [2] the test system is Botryosphaeria berengeriana. Nature of the experiment: Fungicidal activity against Botryosphaeria berengeriana assessed as inhibition of mycelium growth by mycelium growth rate method. The format is functional, organism-based. The method, boiled down: as §1
Experiment [3] has as its system Mycosphaerella arachidis. The experiment can be described thus: Fungicidal activity against Mycosphaerella arachidis assessed as inhibition of mycelium growth by mycelium growth rate method. The format is functional, organism-based. The method, boiled down:
as §1

Experiment [4] relates to Fusarium graminearum. The experiment can be described thus: Fungicidal activity against Fusarium graminearum assessed as inhibition of mycelium growth by mycelium growth rate method. The format is functional, organism-based. The method, boiled down:
as §1

The test system of experiment [5] is Fusarium oxysporum. The experiment can be described thus: Fungicidal activity against Fusarium oxysporum assessed as inhibition of mycelium growth at 50 ug/mL by mycelium growth rate method. The format is functional. The method in brief:
as §1

The test system of experiment [6] is Mycosphaerella arachidis. Nature of the experiment: Fungicidal activity against Mycosphaerella arachidis assessed as inhibition of mycelium growth at 50 ug/mL by mycelium growth rate method. The format is functional. The method, boiled down:
as §1

Experiment [7] concerns Fusarium oxysporum. The experiment can be described thus: Fungicidal activity against Fusarium oxysporum assessed as inhibition of mycelium growth by mycelium growth rate method. Type of experiment: functional, organism-based. The method in brief: as §1
For experiment [8], the system named is Fusarium graminearum. Nature of the experiment: Fungicidal activity against Fusarium graminearum assessed as inhibition of mycelium growth at 50 ug/mL by mycelium growth rate method. Type of experiment: functional. The method in brief:
as §1

Experiment [9] concerns Botryosphaeria berengeriana. Nature of the experiment: Fungicidal activity against Botryosphaeria berengeriana assessed as inhibition of mycelium growth at 50 ug/mL by mycelium growth rate method. Type of experiment: functional. The method, boiled down:
as §1

The subject of experiment [10] is Alternaria solani. The experiment can be described thus: Fungicidal activity against Alternaria solani assessed as inhibition of mycelium growth at 50 ug/mL by mycelium growth rate method. The format is functional. The method, boiled down:
as §1

The EC50 is the concentration needed to bring the measured effect to its halfway point. By inhibition is commonly meant the relative decrease from the control value, in per cent. On to `O=C(O)c1cccc2nc3ccccc3nc12` [PHENAZINE-1-CARBOXYLIC ACID], for which the concentration for a half-maximal effect (EC50) was 18.5 mg/L (≈ 82.5 µM) in the experiment with Alternaria solani [1]; 3.58 mg/L (≈ 16 µM) in experiment [2]; 13.2 mg/L (≈ 58.9 µM) with Mycosphaerella arachidis [3]; > 50 mg/L in the experiment with Fusarium graminearum [4]; 14.9 mg/L (≈ 66.5 µM) with Fusarium oxysporum [7]. Besides, the inhibition at 50 µg/mL in the experiment with Fusarium oxysporum [5] was 65.4%; in the experiment on Mycosphaerella arachidis [6], 92.3%; with Fusarium graminearum [8], 43.1%; in experiment [9], 100%; in the experiment with Alternaria solani [10] it was 100%.
For the molecule `COC(=O)c1cccc2nc3c(N)cccc3nc12`, the EC50 with Alternaria solani [1] was 20.5 mg/L (≈ 81.1 µM); in experiment [2], 3 mg/L (≈ 11.8 µM); with Mycosphaerella arachidis [3], > 50 mg/L; in the experiment on Fusarium graminearum [4] it was > 50 mg/L; with Fusarium oxysporum [7] it was > 50 mg/L. The inhibition at 50 µg/mL amounted to 40% in the experiment with Fusarium oxysporum [5]; 26.9% in the experiment with Mycosphaerella arachidis [6]; 36.3% in the experiment with Fusarium graminearum [8]; 100% in [9]; 100% in the experiment with Alternaria solani [10].
`CCOC(=O)c1cccc2nc3c(N)cccc3nc12`: the concentration giving a half-maximal response (EC50) in the experiment with Alternaria solani [1] was 40.1 mg/L (≈ 150 µM); in experiment [2] it was 4.44 mg/L (≈ 16.6 µM); in the experiment with Mycosphaerella arachidis [3], > 50 mg/L; in the experiment on Fusarium graminearum [4], > 50 mg/L; in the experiment on Fusarium oxysporum [7], > 50 mg/L. The inhibition at 50 µg/mL in the experiment with Fusarium oxysporum [5] worked out at 33.3%; with Mycosphaerella arachidis [6], 32%; in the experiment on Fusarium graminearum [8], 41.8%; in experiment [9] it was 100%; in the experiment with Alternaria solani [10] it was 51%.
Take `Nc1ccc2nc3cccc(C(=O)O)c3nc2c1`: the inhibition at 50 µg/mL in the experiment on Fusarium oxysporum [5] was found to be 6.9%; in the experiment on Mycosphaerella arachidis [6], 11.5%; in the experiment on Fusarium graminearum [8] it was 33.9%; in [9], 9.6%; in the experiment on Alternaria solani [10], 5.9%.
The corresponding values for `CCCOC(=O)c1cccc2nc3cc(N)c(OCCC)cc3nc12` are 0%, 21.7%, 20%, 26.5% and 20%.
